Measurements reported in ChEMBL document CHEMBL4813976, “Rational drug design of benzothiazole-based derivatives as potent signal transducer and activator of transcription 3 (STAT3) signaling pathway inhibitors” (Eur J Med Chem, 2021).
Calls of active or inactive are those of the source. No cut-off for these calls is given here.

Experiments:
[1] = target: T1, Signal transducer and activator of transcription 3 (Homo sapiens, UniProt P40763); test: Inhibition of IL-6 induced STAT3 transcriptional activity in human HepG2 cells incubated for 1 hr followed by stimulation with IL-6 for 5.5 hrs by luciferase reporter gene assay; type: cell-based
T1 sequence (P40763 whole entry): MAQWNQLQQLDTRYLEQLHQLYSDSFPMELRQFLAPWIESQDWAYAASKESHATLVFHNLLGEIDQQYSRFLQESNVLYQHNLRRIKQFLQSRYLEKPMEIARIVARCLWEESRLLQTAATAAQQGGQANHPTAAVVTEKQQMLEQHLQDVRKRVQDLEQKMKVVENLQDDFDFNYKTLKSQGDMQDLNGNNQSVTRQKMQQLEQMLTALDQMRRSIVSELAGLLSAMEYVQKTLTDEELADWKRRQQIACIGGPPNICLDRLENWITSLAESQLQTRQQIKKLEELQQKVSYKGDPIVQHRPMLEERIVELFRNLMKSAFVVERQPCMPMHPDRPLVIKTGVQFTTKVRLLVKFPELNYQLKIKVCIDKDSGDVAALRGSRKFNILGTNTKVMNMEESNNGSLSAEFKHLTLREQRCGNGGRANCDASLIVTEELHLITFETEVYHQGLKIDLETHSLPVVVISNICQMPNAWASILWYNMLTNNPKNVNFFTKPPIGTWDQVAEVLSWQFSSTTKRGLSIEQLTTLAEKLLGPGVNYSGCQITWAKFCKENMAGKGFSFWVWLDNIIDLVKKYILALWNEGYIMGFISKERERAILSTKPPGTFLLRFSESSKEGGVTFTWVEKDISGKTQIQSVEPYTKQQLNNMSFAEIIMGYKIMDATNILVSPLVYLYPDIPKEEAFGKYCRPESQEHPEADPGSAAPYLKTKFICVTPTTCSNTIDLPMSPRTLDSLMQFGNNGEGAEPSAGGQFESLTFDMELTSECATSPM
Method in brief: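 STAT3-dependent luciferase reporter assay in HepG2 cells with IL-6 stimulation; IC50 given as mean ± SD of at least three independent experiments.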

[2] = test system: HEL; test: Antiproliferative activity against human HEL cells harboring JAK2 V617F mutant assessed as inhibition of cell growth incubated for 72 hrs by MTT assay; type: functional, cell-based
Method in brief: (§1)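 MTT proliferation assay; MDA-MB-468 grown in DMEM/F-12 and HEL in high-glucose DMEM, each with 10% FBS and penicillin/streptomycin, at 37 °C under 5% CO₂. IC50 given as mean ± SD of at least three independent experiments.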

[3] = test system: MDA-MB-468; test: Antiproliferative activity against human MDA-MB-468 cells overexpressing STAT3 assessed as inhibition of cell growth incubated for 72 hrs by MTT assay; type: functional, cell-based; conditions: MDA-MB-468, 72 h; method in brief: as §1
[4] = test system: MDA-MB-453; test: Antiproliferative activity against human MDA-MB-453 cells expressing low levels of STAT3 assessed as inhibition of cell growth incubated for 72 hrs by MTT assay; type: functional, cell-based; conditions: MDA-MB-453, 72 h
Method in brief: (§2)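 MTT proliferation assay on MCF-7 and MDA-MB-453 cells; IC50 given as mean ± SD of at least two independent experiments.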

[5] = test system: MCF7; test: Antiproliferative activity against human MCF7 cells expressing low levels of STAT3 assessed as inhibition of cell growth incubated for 72 hrs by MTT assay; type: functional, cell-based; conditions: MCF7, 72 h; method in brief: as §2
[6] = target: T1, Signal transducer and activator of transcription 3; test: Inhibition of STAT3 phosphorylation at Tyr705 residue in human HEL cells expressing JAK2 V617F mutant measured after 24 hrs by Western blot analysis; type: cell-based; conditions: dose 1.25-5 µM
Method in brief: (§3)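 Cells were treated for 24 h, then lysed in hot 2% SDS with boiling, and protein was quantified by BCA. Lysates were run on SDS-PAGE, transferred to nitrocellulose and blocked with 3% milk in TBST. Membranes were probed overnight at 4 °C with 1:1000 antibodies to pSTAT3 Tyr705, pSTAT3 Ser727, STAT3, c-Myc, MCL-1, β-actin and GAPDH. Detection used HRP secondaries and ECL.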

[7] = target: T1, Signal transducer and activator of transcription 3; test: Inhibition of STAT3 phosphorylation at Ser727 residue in human HEL cells expressing JAK2 V617F mutant measured after 24 hrs by Western blot analysis; type: cell-based; conditions: dose 1.25-5 µM; method in brief: as §3
[8] = target: T1, Signal transducer and activator of transcription 3; test: Inhibition of STAT3 phosphorylation at Tyr705 residue in human MDA-MB-468 cells measured after 24 hrs by Western blot analysis; type: cell-based; conditions: dose 1.25-5 µM; method in brief: as §3
[9] = target: T1, Signal transducer and activator of transcription 3; test: Inhibition of STAT3 phosphorylation at Ser727 residue in human MDA-MB-468 cells measured after 24 hrs by Western blot analysis; type: cell-based; conditions: dose 1.25-5 µM; method in brief: as §3
[10] = target: T1, Signal transducer and activator of transcription 3; test: Inhibition of STAT3 in human HEL cells expressing JAK2 V617F mutant cells assessed as downregulation of c-Myc protein expression at 1.25 to 5 uM incubated for 24 hrs by western blot analysis; type: cell-based; conditions: dose 1.25-5 µM; method in brief: as §3
[11] = target: T1, Signal transducer and activator of transcription 3; test: Inhibition of STAT3 in human HEL cells expressing JAK2 V617F mutant cells assessed as downregulation of MCL-1 protein expression at 1.25 to 5 uM incubated for 24 hrs by western blot analysis; type: cell-based; conditions: dose 1.25-5 µM; method in brief: as §3
[12] = target: T1, Signal transducer and activator of transcription 3; test: Inhibition of STAT3 in human MDA-MB-468 cells assessed as downregulation of c-Myc protein expression at 1.25 to 5 uM incubated for 24 hrs by western blot analysis; type: cell-based; conditions: dose 1.25-5 µM; method in brief: as §3
[13] = target: T1, Signal transducer and activator of transcription 3; test: Inhibition of STAT3 in human MDA-MB-468 cells assessed as downregulation of MCL-1 protein expression at 1.25 to 5 uM incubated for 24 hrs by western blot analysis; type: cell-based; conditions: dose 1.25-5 µM; method in brief: as §3
[14] = target: Vascular endothelial growth factor receptor 1 (Homo sapiens) (UniProt P17948); test: Inhibition of VEGFR1 (unknown origin) at 1 uM by ELISA
[15] = target: Platelet-derived growth factor receptor beta (Homo sapiens) (UniProt P09619); test: Inhibition of PDGFRbeta (unknown origin) at 1 uM by ELISA
[16] = target: Receptor tyrosine-protein kinase erbB-2 (Homo sapiens) (UniProt P04626); test: Inhibition of ERBB2 (unknown origin) at 1 uM by ELISA
Sequence of Receptor tyrosine-protein kinase erbB-2 (Homo sapiens) (P04626 whole entry): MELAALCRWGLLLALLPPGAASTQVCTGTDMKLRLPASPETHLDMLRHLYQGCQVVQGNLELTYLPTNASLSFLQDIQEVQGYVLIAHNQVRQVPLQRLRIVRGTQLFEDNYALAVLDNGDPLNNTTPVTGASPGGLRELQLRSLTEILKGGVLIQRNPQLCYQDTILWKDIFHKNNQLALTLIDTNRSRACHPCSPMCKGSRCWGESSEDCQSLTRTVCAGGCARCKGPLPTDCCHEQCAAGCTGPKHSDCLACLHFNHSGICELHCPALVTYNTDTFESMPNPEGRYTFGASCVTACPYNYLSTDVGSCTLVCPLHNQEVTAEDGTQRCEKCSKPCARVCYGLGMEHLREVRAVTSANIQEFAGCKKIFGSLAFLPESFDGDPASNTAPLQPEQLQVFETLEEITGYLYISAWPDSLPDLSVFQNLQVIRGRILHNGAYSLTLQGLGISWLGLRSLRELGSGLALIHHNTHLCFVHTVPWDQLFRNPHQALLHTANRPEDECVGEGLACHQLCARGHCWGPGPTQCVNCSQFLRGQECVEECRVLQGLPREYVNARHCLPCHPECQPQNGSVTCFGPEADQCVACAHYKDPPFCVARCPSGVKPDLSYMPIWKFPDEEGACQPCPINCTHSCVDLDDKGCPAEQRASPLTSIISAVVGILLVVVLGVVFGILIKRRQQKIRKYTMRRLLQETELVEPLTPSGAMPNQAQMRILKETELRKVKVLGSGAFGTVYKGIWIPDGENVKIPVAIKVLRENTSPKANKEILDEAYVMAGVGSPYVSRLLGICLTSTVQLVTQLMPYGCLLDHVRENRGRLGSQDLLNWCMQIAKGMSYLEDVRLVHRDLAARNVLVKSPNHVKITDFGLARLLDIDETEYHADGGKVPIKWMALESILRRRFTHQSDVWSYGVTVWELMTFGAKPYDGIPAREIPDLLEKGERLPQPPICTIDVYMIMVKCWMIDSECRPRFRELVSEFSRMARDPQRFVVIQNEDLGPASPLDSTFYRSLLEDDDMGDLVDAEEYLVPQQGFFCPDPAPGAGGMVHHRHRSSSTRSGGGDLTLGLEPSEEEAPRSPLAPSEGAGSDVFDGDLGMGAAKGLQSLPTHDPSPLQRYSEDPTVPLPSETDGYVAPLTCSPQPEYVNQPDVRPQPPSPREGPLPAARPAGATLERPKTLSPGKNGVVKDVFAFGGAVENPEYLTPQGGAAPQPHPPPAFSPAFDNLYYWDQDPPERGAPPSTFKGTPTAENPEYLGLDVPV

[17] = target: Receptor tyrosine-protein kinase erbB-4 (Homo sapiens) (UniProt Q15303); test: Inhibition of ERBB4 (unknown origin) at 1 uM by ELISA
Sequence of Receptor tyrosine-protein kinase erbB-4 (Homo sapiens) (Q15303 whole entry): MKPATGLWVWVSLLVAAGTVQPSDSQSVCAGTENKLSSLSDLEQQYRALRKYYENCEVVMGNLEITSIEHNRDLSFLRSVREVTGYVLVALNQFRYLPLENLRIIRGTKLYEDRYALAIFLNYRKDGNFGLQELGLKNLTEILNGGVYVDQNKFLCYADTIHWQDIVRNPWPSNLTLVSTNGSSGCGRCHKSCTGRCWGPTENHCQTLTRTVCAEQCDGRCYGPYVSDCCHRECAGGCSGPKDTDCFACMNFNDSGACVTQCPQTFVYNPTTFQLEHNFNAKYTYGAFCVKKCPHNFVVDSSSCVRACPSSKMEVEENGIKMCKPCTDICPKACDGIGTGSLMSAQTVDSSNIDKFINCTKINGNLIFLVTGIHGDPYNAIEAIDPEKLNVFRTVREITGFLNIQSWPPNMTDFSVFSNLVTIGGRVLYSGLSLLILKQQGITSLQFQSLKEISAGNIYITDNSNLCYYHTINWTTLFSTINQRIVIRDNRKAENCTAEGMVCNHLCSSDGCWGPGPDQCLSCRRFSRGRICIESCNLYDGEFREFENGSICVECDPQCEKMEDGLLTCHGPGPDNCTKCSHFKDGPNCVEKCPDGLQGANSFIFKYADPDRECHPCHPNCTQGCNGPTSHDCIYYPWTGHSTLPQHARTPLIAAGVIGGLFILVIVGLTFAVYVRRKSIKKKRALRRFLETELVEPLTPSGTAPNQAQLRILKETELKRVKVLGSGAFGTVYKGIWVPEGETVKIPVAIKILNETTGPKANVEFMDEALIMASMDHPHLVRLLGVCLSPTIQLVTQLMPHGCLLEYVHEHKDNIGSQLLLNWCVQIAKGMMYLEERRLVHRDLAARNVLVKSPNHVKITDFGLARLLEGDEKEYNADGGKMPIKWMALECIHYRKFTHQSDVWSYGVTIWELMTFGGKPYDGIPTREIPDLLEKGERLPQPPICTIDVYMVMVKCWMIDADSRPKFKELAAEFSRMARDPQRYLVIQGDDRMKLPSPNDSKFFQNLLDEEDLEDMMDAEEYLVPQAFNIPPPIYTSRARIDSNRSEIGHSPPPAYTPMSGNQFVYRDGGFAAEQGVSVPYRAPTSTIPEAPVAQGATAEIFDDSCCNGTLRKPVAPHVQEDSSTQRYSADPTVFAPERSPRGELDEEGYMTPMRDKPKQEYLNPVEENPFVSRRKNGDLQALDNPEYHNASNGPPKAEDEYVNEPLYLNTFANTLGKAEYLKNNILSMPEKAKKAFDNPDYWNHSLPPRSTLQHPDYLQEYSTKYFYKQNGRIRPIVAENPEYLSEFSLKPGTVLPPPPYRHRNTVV

[18] = target: Insulin-like growth factor 1 receptor (Homo sapiens) (UniProt P08069); test: Inhibition of IGF1R (unknown origin) at 1 uM by ELISA
Sequence of Insulin-like growth factor 1 receptor (Homo sapiens) (P08069 31-736 limits assumed): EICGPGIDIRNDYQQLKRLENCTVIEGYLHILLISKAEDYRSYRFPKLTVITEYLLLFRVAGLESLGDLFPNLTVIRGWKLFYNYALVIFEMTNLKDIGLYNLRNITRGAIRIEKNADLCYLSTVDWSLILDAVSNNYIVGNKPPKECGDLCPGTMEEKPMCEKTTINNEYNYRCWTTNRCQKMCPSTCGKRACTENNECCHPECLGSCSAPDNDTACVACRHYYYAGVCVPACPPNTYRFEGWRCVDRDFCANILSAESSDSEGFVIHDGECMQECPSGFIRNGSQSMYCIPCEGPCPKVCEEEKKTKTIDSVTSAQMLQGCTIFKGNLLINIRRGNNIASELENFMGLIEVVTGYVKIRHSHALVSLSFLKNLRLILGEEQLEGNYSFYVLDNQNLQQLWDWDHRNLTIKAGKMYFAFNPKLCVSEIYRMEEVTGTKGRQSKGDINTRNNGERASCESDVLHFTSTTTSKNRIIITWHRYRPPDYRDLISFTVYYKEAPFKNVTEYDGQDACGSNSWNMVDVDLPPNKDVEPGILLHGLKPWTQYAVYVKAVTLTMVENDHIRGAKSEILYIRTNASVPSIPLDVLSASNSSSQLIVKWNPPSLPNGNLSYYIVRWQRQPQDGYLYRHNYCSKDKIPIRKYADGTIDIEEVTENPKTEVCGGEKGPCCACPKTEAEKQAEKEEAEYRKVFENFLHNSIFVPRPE
Sequence of Insulin-like growth factor 1 receptor (Homo sapiens) (P08069 741-1367 limits assumed): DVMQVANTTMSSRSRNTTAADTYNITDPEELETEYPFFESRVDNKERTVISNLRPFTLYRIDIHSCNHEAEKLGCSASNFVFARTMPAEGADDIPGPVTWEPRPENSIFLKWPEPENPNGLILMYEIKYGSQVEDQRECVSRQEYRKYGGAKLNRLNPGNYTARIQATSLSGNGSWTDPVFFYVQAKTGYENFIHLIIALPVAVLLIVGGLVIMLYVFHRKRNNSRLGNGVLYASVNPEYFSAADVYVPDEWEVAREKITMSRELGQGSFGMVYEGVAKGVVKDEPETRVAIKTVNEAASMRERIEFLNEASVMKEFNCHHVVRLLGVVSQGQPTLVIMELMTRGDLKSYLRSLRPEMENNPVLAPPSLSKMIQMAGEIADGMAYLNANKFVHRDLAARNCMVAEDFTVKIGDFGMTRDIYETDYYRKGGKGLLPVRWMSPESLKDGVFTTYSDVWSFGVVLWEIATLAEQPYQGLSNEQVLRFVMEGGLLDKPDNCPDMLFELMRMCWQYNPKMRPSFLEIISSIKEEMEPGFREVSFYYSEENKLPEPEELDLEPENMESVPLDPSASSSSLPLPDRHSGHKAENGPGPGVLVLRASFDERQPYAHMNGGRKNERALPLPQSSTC

[19] = test system: MDA-MB-468; test: Induction of apoptosis in human MDA-MB-468 cells at 1.25 to 5 uM measured after 48 hrs by AnnexinV-FITC/PI staining based flow cytometry analysis; type: functional, cell-based; conditions: dose 1.25-5 µM
Method in brief: (§4)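 Cells were seeded overnight, then exposed to DMSO or compound for 48 h. They were washed twice in PBS and resuspended in binding buffer with Annexin V-FITC and propidium iodide. After 15 min at room temperature in the dark, cells were analysed by flow cytometry; data are representative of three independent experiments.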

[20] = test system: HEL; test: Induction of apoptosis in human HEL cells expressing JAK2 V617F mutant cells at 1.25 to 5 uM measured after 48 hrs by AnnexinV-FITC/PI staining based flow cytometry analysis; type: functional, cell-based; conditions: dose 1.25-5 µM; method in brief: as §4
[21] = test system: MDA-MB-468; test: Induction of cell cycle arrest in human MDA-MB-468 cells assessed as increase in accumulation at G2/M phase after 48 hrs by PI/RNase staining based flow cytometry; type: functional; conditions: dose 1.25-5 µM
Method in brief: (§5)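 Cells were seeded overnight, then exposed to DMSO or increasing compound concentrations for 48 h. They were fixed in ice-cold 80% ethanol overnight, stained with PI containing RNase for 30 min at 37 °C, and analysed by flow cytometry.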

[22] = test system: HEL; test: Induction of cell cycle arrest in human HEL cells expressing JAK2 V617F mutant cells assessed as increase in accumulation at G2/M phase after 48 hrs by PI/RNase staining based flow cytometry; type: functional; conditions: dose 1.25-5 µM; method in brief: as §5
[23] = test system: MDA-MB-468; test: Induction of cell cycle arrest in human MDA-MB-468 cells assessed as decrease in accumulation at G1 phase after 48 hrs by PI/RNase staining based flow cytometry; type: functional; conditions: dose 1.25-5 µM; method in brief: as §5
[24] = test system: HEL; test: Induction of cell cycle arrest in human HEL cells expressing JAK2 V617F mutant cells assessed as decrease in accumulation at G1 phase after 48 hrs by PI/RNase staining based flow cytometry; type: functional; conditions: dose 1.25-5 µM; method in brief: as §5
[25] = target: T1, Signal transducer and activator of transcription 3; test: Binding affinity to His-tagged STAT3-SH2 domain (127 to 722 residues) (unknown origin) by surface plasmon resonance analysis
Method in brief: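 SPR on a Biacore T200 with STAT3 SH2 domain. Analytes were run as concentration series, and KD was taken as the equilibrium constant.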

[26] = target: T1, Signal transducer and activator of transcription 3; test: Displacement of 5'-FAM-GpYLPQTV-NH2 from His-tagged STAT3-SH2 domain (127 to 722 residues) (unknown origin) assessed as binding rate at 100 uM […] by fluorescence polarization assay; conditions: time 90.0 min
[27] = target: T1, Signal transducer and activator of transcription 3; test: Displacement of 5'-FAM-GpYLPQTV-NH2 from His-tagged STAT3-SH2 domain (127 to 722 residues) (unknown origin) assessed as binding rate at 50 uM […] by fluorescence polarization assay; conditions: time 90.0 min
[28] = target: T1, Signal transducer and activator of transcription 3; test: Displacement of 5'-FAM-GpYLPQTV-NH2 from His-tagged STAT3-SH2 domain (127 to 722 residues) (unknown origin) assessed as binding rate at 20 uM […] by fluorescence polarization assay; conditions: time 90.0 min
[29] = test system: HEL; test: Effect on STAT3 expression in human HEL cells expressing JAK2 V617F mutant at 1.25 to 5 uM measured after 24 hrs by Western blot analysis; type: functional, cell-based; conditions: dose 1.25-5 µM; method in brief: as §3
[30] = test system: MDA-MB-468; test: Effect on STAT3 expression in human MDA-MB-468 cells at 1.25 to 5 uM measured after 24 hrs by Western blot analysis; type: functional, cell-based; conditions: dose 1.25-5 µM; method in brief: as §3

Row | SMILES | IC50 [1] [µM] | IC50 [2] [µM] | IC50 [3] [µM] | IC50 [4] [µM] | IC50 [5] [µM] | inhibition [6] | inhibition [7] | inhibition [8] | inhibition [9] | inhibition [10] | inhibition [11] | inhibition [12] | inhibition [13] | inhibition [14] [%] | inhibition [15] [%] | inhibition [16] [%] | inhibition [17] [%] | inhibition [18] [%] | Activity [19] | Activity [20] | also measured
1 | CCCC(C)Oc1ccc(C(=O)Nc2ccc3nc(SCC(=O)N[C@@H](C)c4ccccc4)sc3c2)c(OC)c1C (stereo not given in full) | 0.16 | 2.41 | 1.04 | > 20 | > 20 | Dose-Dependent Effect | Dose-Dependent Effect | Dose-Dependent Effect | Dose-Dependent Effect | Active | Active | Active | Active | 0 | 0 | 5.2 | 0 | 0 | Active | Active | Activity [21]: Dose-Dependent Effect; Activity [22]: Dose-Dependent Effect; Activity [23]: Dose-Dependent Effect; Activity [24]: Dose-Dependent Effect; Kd [25]: 0.0626 µM; Activity [26]: < 10%; Activity [27]: < 10%; Activity [28]: < 10%; Activity [29]: inactive; Activity [30]: inactive
2 | CCCC(C)Oc1ccc(C(=O)Nc2ccc3nc(SCC(=O)N[C@@H](C)c4ccc(OC)cc4)sc3c2)c(OC)c1C (stereo not given in full) | 0.067 | 1.11 | 0.25 | > 20 | > 20 | Dose-Dependent Effect | Dose-Dependent Effect | Dose-Dependent Effect | Dose-Dependent Effect | Active | Active | Active | Active | 0 | 0 | 9.6 | 0 | 0 | Active | Active | Activity [21]: Dose-Dependent Effect; Activity [22]: Dose-Dependent Effect; Activity [23]: Dose-Dependent Effect; Activity [24]: Dose-Dependent Effect; Kd [25]: 0.053 µM; Activity [26]: < 10%; Activity [27]: < 10%; Activity [28]: < 10%; Activity [29]: inactive; Activity [30]: inactive
